Measured values reported in ChEMBL document CHEMBL4480397, “Discovery of a Natural-Product-Derived Preclinical Candidate for Once-Weekly Treatment of Type 2 Diabetes” (J Med Chem, 2019).
Active and inactive are the calls of the source. The calls are words filed in the database; no cut-off is given here.

Legend:
[1] = Terminal half life in ICR mouse at 2 mg/kg, po by LC-MS-MS analysis; type: ADME, organism-based; conditions: in vivo, read-out: beta t1/2 (converted)
In short: (§1)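 Male ICR mice (n = 4/group), fasted 2 h, given a single oral dose of 2 mg/kg. Baseline blood was taken into EDTA, then samples at 1, 2, 4, 6, 8, 24, 48, 72, 96 and 120 h. Plasma was kept at -80 °C and concentrations measured by LC/MS/MS. Parameters came from noncompartmental analysis; values are means.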

[2] = Tmax in ICR mouse at 2 mg/kg, po by LC-MS-MS analysis; type: ADME, organism-based; conditions: in vivo; in short: as §1
[3] = Cmax in ICR mouse at 2 mg/kg, po by LC-MS-MS analysis; type: ADME, organism-based; parameters: dose 2 mg/kg, route oral; conditions: in vivo; in short: as §1
Mus musculus [4] = test: Initial plasma concentration in ICR mouse at 2 mg/kg, po by LC-MS-MS analysis; type: ADME, organism-based; conditions: in vivo; in short: as §1
[5] = AUCt in ICR mouse at 2 mg/kg, po by LC-MS-MS analysis; type: ADME, organism-based; conditions: in vivo; in short: as §1
[6] = AUC (0 to infinity) in ICR mouse at 2 mg/kg, po by LC-MS-MS analysis; type: ADME, organism-based; parameters: dose 2 mg/kg, route oral, time infinity; conditions: in vivo; in short: as §1
[7] = MRT (0 to infinity) in ICR mouse at 2 mg/kg, po by LC-MS-MS analysis; type: ADME, organism-based; conditions: in vivo; in short: as §1
[8] = Tmax in Sprague-Dawley rat at 2 mg/kg, po by LC-MS-MS analysis; type: ADME, organism-based; conditions: in vivo
Rattus norvegicus = test: Initial plasma concentration in Sprague-Dawley rat at 2 mg/kg, po by LC-MS-MS analysis; type: ADME, organism-based; conditions: in vivo
[9] = Cmax in Sprague-Dawley rat at 2 mg/kg, po by LC-MS-MS analysis; type: ADME, organism-based; parameters: dose 2 mg/kg, route oral; conditions: in vivo
[10] = AUCt in Sprague-Dawley rat at 2 mg/kg, po by LC-MS-MS analysis; type: ADME, organism-based; conditions: in vivo
[11] = Terminal half life in Sprague-Dawley rat at 1 mg/kg, iv by LC-MS-MS analysis; type: ADME, organism-based; conditions: in vivo, read-out: beta t1/2 (converted)
[12] = Initial plasma concentration in Sprague-Dawley rat at 1 mg/kg, iv by LC-MS-MS analysis; type: ADME, organism-based
[13] = Cmax in Sprague-Dawley rat at 1 mg/kg, iv by LC-MS-MS analysis; type: ADME, organism-based; parameters: dose 1 mg/kg, route intravenous; conditions: in vivo
[14] = AUCt in Sprague-Dawley rat at 1 mg/kg, iv by LC-MS-MS analysis; type: ADME, organism-based; conditions: in vivo
[15] = AUC (0 to infinity) in Sprague-Dawley rat at 1 mg/kg, iv by LC-MS-MS analysis; type: ADME, organism-based; parameters: dose 1 mg/kg, route intravenous, time infinity; conditions: in vivo
[16] = Clearance in Sprague-Dawley rat at 1 mg/kg, iv by LC-MS-MS analysis; type: ADME, organism-based; conditions: in vivo
[17] = MRT (0 to infinity) in Sprague-Dawley rat at 1 mg/kg, iv by LC-MS-MS analysis; type: ADME, organism-based; conditions: in vivo
[18] = Volume of distribution at steady state in Sprague-Dawley rat at 1 mg/kg, iv by LC-MS-MS analysis; type: ADME, organism-based; conditions: in vivo, read-out: Vdss
[19] = Plasma concentration in Sprague-Dawley rat at 2 mg/kg, po by LC-MS-MS analysis; type: ADME, organism-based; conditions: in vivo
[20] = Plasma concentration in Sprague-Dawley rat at 2 mg/kg, po after 24 hrs by LC-MS-MS analysis; type: ADME, organism-based; conditions: in vivo
[21] = Oral bioavailability in Sprague-Dawley rat at 2 mg/kg after 24 hrs by LC-MS-MS analysis; type: ADME, organism-based; conditions: in vivo
Mus musculus [22] = test: Anti-diabetic activity in ICR mouse assessed as inhibition of DPP4 in plasma at 3 mg/kg, po administered as single dose using Gly-Pro-AMC as substrate and measured after 7 days post dose by fluorometric assay relative to control; type: functional; conditions: 168 h
In short: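 Male ICR mice (n = 10/group), fasted 2 h, given single oral doses of 0.03–3 mg/kg in 0.5% CMC-Na, with pre-dose baseline blood. Blood was drawn at 1–168 h. […] DPP-4 was read continuously for 5 min at 37 °C with 10 µM Gly-Pro-AMC in 100 mM HEPES pH 7.5 containing 0.1 mg/mL BSA (ex 360/em 460 nm). % activity is the treated rate over each animal's own baseline rate.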

Mus musculus [23] = test: Anti-diabetic activity in 8 hrs-fasted ICR mouse assessed as reduction in blood glucose AUC (0 to 120 mins)at 0.3 mg/kg, po pretreated for 60 mins followed by glucose challenge and measured after 120 mins post glucose challenge by OGTT relative to control; type: functional
In short: (§2)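 Male ICR mice (n = 10/group), fasted 8 h, dosed orally at 0.03, 0.3 or 3 mg/kg in 0.5% CMC-Na 1 h before an oral glucose load of 3 g/kg. Glucometer readings at −60, 0, 15, 30, 60, 90 and 120 min. Glucose AUC0–120 min by the trapezoidal method; one-way ANOVA with Fisher's LSD against vehicle.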

Mus musculus [24] = test: Anti-diabetic activity in 8 hrs-fasted ICR mouse assessed as reduction in blood glucose AUC (0 to 120 mins) at 3 mg/kg, po pretre at ed for 60 mins followed by glucose challenge and measured after 120 mins post glucose challenge by OGTT rel at ive to control; type: functional; in short: as §2
Mus musculus [25] = test: Anti-diabetic activity in 8 hrs-fasted ICR mouse assessed as increase in insulin levels at 3 mg/kg, po pretreated for 60 mins followed by glucose challenge by OGTT; type: functional, organism-based
In short: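 Male ICR mice (n = 10/group), fasted 8 h, dosed orally at 0.3, 1 or 3 mg/kg 1 h before oral glucose at 3 g/kg. Blood was collected at 0, 5 and 10 min into tubes with valine pyrrolidide and EDTA. Active GLP-1[7-36 amide] and insulin measured by kit. Two-way ANOVA with Fisher's LSD against vehicle.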

Mus musculus [26] = test: Anti-diabetic activity in db/db mouse assessed as reduction in fasting blood glucose at 3 mg/kg, po dosed once weekly for 8 weeks; type: functional; parameters: scale not given: the % may be the effect or the level left
Mus musculus [27] = test: Anti-diabetic activity in db/db mouse assessed as reduction in fasting blood glucose at 10 mg/kg, po dosed once weekly for 8 weeks; type: functional; parameters: scale not given: the % may be the effect or the level left
Mus musculus [28] = test: Anti-diabetic activity in db/db mouse assessed as increase in glucose tolerance at 10 mg/kg, po dosed once weekly for 8 weeks by OGTT; type: functional, organism-based
Mus musculus [29] = test: Anti-diabetic activity in db/db mouse assessed as HbA1c levels at 10 mg/kg, po dosed once weekly for 8 weeks; type: functional
[30] = Toxicity in db/db mouse assessed as induction of abnormal weight gain at 3 to 10 mg/kg, po dosed once weekly for 8 weeks; type: organism-based; conditions: in vivo, 1344 h
[31] = target: Voltage-gated inwardly rectifying potassium channel KCNH2 (Homo sapiens, UniProt Q12809); test: Inhibition of human ERG by patch clamp assay
[32] = Toxicity in ICR mouse assessed at 300 mg/kg, po administered as single dose; type: organism-based; conditions: in vivo
In short: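 ICR mice given a single oral dose of 300 mg/kg to assess acute toxicity.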

[33] = Toxicity in ICR mouse assessed as effect on clinical signs at 30 mg/kg, po administered once daily for 14 consecutive days; type: organism-based; conditions: in vivo
In short: (§3)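 ICR mice dosed orally at 30 mg/kg once daily for 14 consecutive days. Endpoints were clinical signs, body weight, organ index, blood parameters and serum biochemistry, each compared with a control group.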

[34] = Toxicity in ICR mouse assessed as effect on body weight at 30 mg/kg, po administered once daily for 14 consecutive days; type: organism-based; conditions: in vivo; in short: as §3
[35] = Toxicity in ICR mouse assessed as effect on organ index at 30 mg/kg, po administered once daily for 14 consecutive days; type: organism-based; conditions: in vivo; in short: as §3
[36] = Toxicity in ICR mouse assessed as effect on blood parameter at 30 mg/kg, po administered once daily for 14 consecutive days; type: organism-based; conditions: in vivo; in short: as §3
[37] = Toxicity in db/db mouse assessed as induction of distress signs at 3 to 10 mg/kg, po dosed once weekly for 8 weeks; type: organism-based; conditions: in vivo, 1344 h
[38] = Toxicity in db/db mouse assessed as induction of discomfort signs at 3 to 10 mg/kg, po dosed once weekly for 8 weeks; type: organism-based; conditions: in vivo, 1344 h
[39] = Toxicity in ICR mouse assessed as effect on serum biochemical parameters at 30 mg/kg, po administered once daily for 14 consecutive days; type: organism-based; conditions: in vivo; in short: as §3
Mus musculus [40] = test: Anti-diabetic activity in mouse assessed as inhibition of DPP4 in plasma at 3 mg/kg, po administered as single dose pretreated for 60 mins followed by glucose challenge and measured over 168 hrs post dose
Mus musculus [41] = test: Anti-diabetic activity in 6 hrs-fasted db/db mouse assessed as reduction in blood glucose AUC (0 to 120 mins) at 10 mg/kg, po pretre at ed for 60 mins followed by glucose challenge and measured after 120 mins post glucose challenge by OGTT rel at ive to control

Sequence of Voltage-gated inwardly rectifying potassium channel KCNH2 (Q12809 whole entry): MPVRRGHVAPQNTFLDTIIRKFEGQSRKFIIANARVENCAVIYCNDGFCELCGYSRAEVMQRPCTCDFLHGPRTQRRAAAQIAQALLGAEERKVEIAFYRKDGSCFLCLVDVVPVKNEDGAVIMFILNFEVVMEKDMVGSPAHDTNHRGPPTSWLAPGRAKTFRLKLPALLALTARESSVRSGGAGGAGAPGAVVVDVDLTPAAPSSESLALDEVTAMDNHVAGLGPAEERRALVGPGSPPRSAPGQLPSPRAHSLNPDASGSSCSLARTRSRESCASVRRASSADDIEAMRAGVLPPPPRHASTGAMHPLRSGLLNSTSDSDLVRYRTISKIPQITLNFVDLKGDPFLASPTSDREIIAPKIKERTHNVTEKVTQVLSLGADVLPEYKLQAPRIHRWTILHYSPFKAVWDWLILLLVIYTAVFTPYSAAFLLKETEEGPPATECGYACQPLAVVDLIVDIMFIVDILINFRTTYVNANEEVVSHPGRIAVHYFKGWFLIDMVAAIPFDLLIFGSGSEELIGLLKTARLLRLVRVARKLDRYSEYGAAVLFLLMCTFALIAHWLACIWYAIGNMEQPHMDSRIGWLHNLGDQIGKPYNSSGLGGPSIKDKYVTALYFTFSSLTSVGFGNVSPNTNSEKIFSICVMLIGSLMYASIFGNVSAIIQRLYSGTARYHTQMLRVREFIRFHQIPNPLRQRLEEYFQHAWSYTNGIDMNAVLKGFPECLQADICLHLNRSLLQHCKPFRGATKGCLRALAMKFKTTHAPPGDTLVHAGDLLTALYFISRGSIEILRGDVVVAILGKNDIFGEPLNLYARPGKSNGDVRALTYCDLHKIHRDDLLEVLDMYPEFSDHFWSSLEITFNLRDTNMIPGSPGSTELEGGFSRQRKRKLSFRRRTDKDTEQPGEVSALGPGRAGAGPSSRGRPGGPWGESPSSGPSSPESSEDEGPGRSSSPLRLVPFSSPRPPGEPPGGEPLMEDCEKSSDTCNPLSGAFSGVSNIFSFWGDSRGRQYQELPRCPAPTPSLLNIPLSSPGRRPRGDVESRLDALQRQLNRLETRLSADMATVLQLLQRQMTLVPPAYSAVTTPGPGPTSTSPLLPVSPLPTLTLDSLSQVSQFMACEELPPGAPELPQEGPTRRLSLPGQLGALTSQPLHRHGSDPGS

- half-life [1]: 1520 min
- Tmax [2]: 10.2 h
- Cmax [3]: 1770 ng/mL
- C0 (Mus musculus [4]): 1773.37 µg/L
- AUC(0-t) [5]: 82000 ng·h/mL
- AUC(0-inf) [6]: 85600 ng·h/mL
- MRT inf [7]: 40.7 h
- Tmax [8]: 6.67 h
- C0 (Rattus norvegicus): 1387.47 µg/L
- Cmax [9]: 1390 ng/mL
- AUC(0-t) [10]: 23200 ng·h/mL
- half-life [11]: 714 min
- C0 [12]: 2010 ng/mL
- Cmax [13]: 2010 ng/mL
- AUC(0-t) [14]: 11800 ng·h/mL
- AUC(0-inf) [15]: 15400 ng·h/mL
- clearance [16]: 1.1 mL/min/kg
- MRT inf [17]: 15.9 h
- Vd [18]: 2.07 L/kg
- Drug uptake [19]: Active
- Drug uptake [20]: Active
- bioavailability [21]: 98.5%
Structure (SMILES): COc1cc2c3c(ccc2cc1C#N)O[C@H](c1cc(F)c(F)cc1F)[C@@H](N)C3
- inhibition in vivo at 3 mg/kg (Mus musculus [22]): ≤ 80%
- inhibition in vivo at 0.3 mg/kg (Mus musculus [23]): 16.4%
- inhibition in vivo at 3 mg/kg (Mus musculus [24]): 27.2%
- Activity (Mus musculus [25]): Active
- Activity (Mus musculus [26]): 24.7%
- Activity (Mus musculus [27]): 33.1%
- Activity (Mus musculus [28]): Active
- Activity (Mus musculus [29]): 3.56%
- Activity [30]: Non-Toxic
- IC50 [31]: > 40 µM
- Activity [32]: Non-Toxic
- Activity [33]: Non-Toxic
- Activity [34]: Non-Toxic
- Activity [35]: Non-Toxic
- Activity [36]: Non-Toxic
- Activity [37]: Non-Toxic
- Activity [38]: Non-Toxic
- Activity [39]: Non-Toxic
- inhibition in vivo at 3 mg/kg (Mus musculus [40]): > 80%
- inhibition in vivo at 10 mg/kg (Mus musculus [41]): 18.3%
